Screening data (PubChem)
M1 PAM – human M1 muscarinic receptor positive allosteric modulators, primary screen, CHO-K1 cells, Fluo-8 calcium fluorescence, 1536-well; CHO-K1 hM1, ACh EC20; 0% = ACh EC20, 100% = maximal ACh; activation, % at 3 µM; 360,000 tested, 0.088% active; AID 588819, 2011; in the data active = activation above about 19%, passing the limit was not always enough
Target sequence (P11229 whole entry, looked up): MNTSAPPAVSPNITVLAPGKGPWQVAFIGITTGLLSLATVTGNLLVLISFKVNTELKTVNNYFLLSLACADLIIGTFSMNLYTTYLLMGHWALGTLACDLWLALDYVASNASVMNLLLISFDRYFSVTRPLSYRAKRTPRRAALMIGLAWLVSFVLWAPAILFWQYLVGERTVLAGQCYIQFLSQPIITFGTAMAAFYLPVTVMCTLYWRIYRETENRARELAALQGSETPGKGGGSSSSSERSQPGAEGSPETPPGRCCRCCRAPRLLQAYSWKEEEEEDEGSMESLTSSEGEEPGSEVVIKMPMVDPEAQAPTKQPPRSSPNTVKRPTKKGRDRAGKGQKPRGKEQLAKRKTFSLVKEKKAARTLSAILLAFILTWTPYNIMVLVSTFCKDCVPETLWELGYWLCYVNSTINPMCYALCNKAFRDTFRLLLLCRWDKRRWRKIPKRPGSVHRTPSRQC
M1 antag – human M1 muscarinic receptor antagonists, primary screen, CHO-K1 cells, Fluo-8 calcium fluorescence, 1536-well; Muscarinic acetylcholine receptor M1 (Homo sapiens), P11229; CHO-K1 hM1, ACh EC80 antagonist; inhibition, % at 3 µM; 360,000 tested, 1.3% active; AID 588852, 2011;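 active = percent inhibition above its own plate's cutoff, namely the mean of that plate's compound wells plus 3 SD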;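 also: peak over basal fluorescence ratio during 140 s after agonist addition; 0% = ACh EC80 plus DMSO and 100% = DMSO alone without agonist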
M1 ag – human M1 muscarinic receptor agonists, primary screen, Fluo-8 calcium fluorescence, CHO-K1 cells, HTS | 360,000 tested, 0.33% active | Muscarinic acetylcholine receptor M1 (Homo sapiens), P11229 | CHO-K1 hM1, agonist mode; 0% DMSO, 100% acetylcholine EC100 | activation, % at 3 µM;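 active = activation above the run's mean compound activation plus 3 SD, cut at about 16% in these data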;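 also: peak over basal fluorescence ratio within a 140 s kinetic read after compound addition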
TAAR1 agonist – human TAAR1 agonists, primary screen, Fluo-8 calcium fluorescence, CHO RD-HGA16 cells; Trace amine-associated receptor 1 (Homo sapiens), Q96RJ0; vehicle wells 0%, saturating PEA agonist 100%; activation, % at 3 µM; 360,000 tested, 0.99% active; AID 624467, 2012;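 active = activation above the mean activation of all test compounds in the run plus 3 SD, cut at about 38% in these data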
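Test system: RD-HGA16 (CHO) cells co-expressing Gα16 and hTAAR1 | Doses: Single dose, 3 µM | Schedule: 17-24 h seeding, 75 min 37 °C dye, 30 min RT | Evaluation: % activation from peak over basal fluorescence ratio, DMSO-to-PEA scaled | Technique: Kinetic Fluo-8 calcium fluorescence | Benchmarks: Low control DMSO, high control PEA (EC100)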
TAAR1 antagonist – human TAAR1 antagonists, primary screen, Fluo-8 calcium fluorescence, CHO RD-HGA16 cells. antagonist. inhibition, % at 3 µM. 360,000 tested, 1.5% active. AID 624466, 2012;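 active = inhibition above a per-plate cutoff, the mean inhibition of test compounds on that plate plus 3 SD, cut at about 49% in these data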;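 also: 0% = DMSO plus EC80 beta-PEA response and 100% = DMSO alone without agonist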
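System: RD-HGA16 CHO cells with stable hTAAR1 and Gα16 | Probe or stimulus: EC80 β-phenethylamine stimulus | Dosing: 3 µM, single point | Times: Dye loading 75 min at 37 °C, then 30 min room temperature | Measured by: Fluo-8 calcium-sensitive fluorescence | Read-out basis: % inhibition of agonist calcium response | Replicates: n of 1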
* hit, by the source's call; x = not tested or not shown. Only some compounds are listed: those with a hit (about 3.4% of all), similar ones and a draw of the others.

SMILES	M1 PAM	M1 antag	M1 ag	TAAR1 agonist	TAAR1 antagonist
CN1CCN(c2nnc(-c3ccccc3)c(-c3ccccc3)n2)CC1	-20	39*	-9	8	-9
CC1CCN(CCCCOc2cccc(C(C)C)c2)CC1	-31	70*	-5	4	-14
CN(Cc1ccccc1)C(=O)c1cccc(NC(=O)Cc2ccc([N+](=O)[O-])cc2)c1	-23	16	-8	13	36
CS(=O)(=O)Nc1cccc(NC(=O)c2cccc3c(-c4cccc(C(N)=O)c4)coc23)c1	-13	31*	-2	8	66*
CCCCN(C)CCCNC(=O)c1cn(CC)c2ccc(S(=O)(=O)N3CCc4ccccc4C3)cc2c1=O	-18	43*	-7	4	9
COc1cccc(OC)c1OCCCCN1CCC(Cc2ccccc2)CC1	-24	47*	-6	4	-18
CN(C)CCN(C(=O)/C=C/c1cccs1)c1nc2ccc(Br)cc2s1	-5	17	-2	6	56*
CCC1(c2ccc(F)cc2)NC(=O)N(CC(=O)N2CCc3ccccc32)C1=O (stereo unspecified)	-7	9	24*	68*	24
Cn1c(=O)c2c(nc(SCC(=O)N3CCc4ccccc4C3)n2C)n(C)c1=O	17	-5	16*	5	-6
Cc1ccc2nc3n(c(=O)c2c1)CCCCC3	-19	19*	-8	6	-15
CC(C)(C)c1ccc(OCc2ccc(C(=O)NCc3cccnc3)o2)cc1	-18	20	-9	16	53*
CCOC(=O)N1CCC(NCCNC(=O)c2ccccc2)CC1	-14	48*	53*	12	12
COc1cc(-c2cc(C(=O)Nc3cc(S(=O)(=O)N4CCOCC4)ccc3O)c3ccccc3n2)cc(OC)c1OC	-3	10	-3	1	51*
CCOC(=O)C1=C(Cc2ccc(OC)cc2)C(=O)c2ccccc2C1=O	-9	36*	8	x	x
CNC(=O)c1ccc(NC(=O)c2ccc3c(=O)n4c(nc3c2)CCC4)cc1	3	-2	-1	13	53*
COC(=O)c1sc(NC(=S)NC(=O)c2ccccc2)nc1C	11	-16	-5	12	-17
COc1ccc(-c2cc(C(=O)Nc3ccc(S(N)(=O)=O)cc3)c3ccccc3n2)cc1OC	15	-6	1	7	7
Cc1ccc(C2(C)NC(=O)N(CC(=O)N3CCc4ccccc43)C2=O)cc1 (stereo unspecified)	8	-17	29*	34	-10
O=C(N[C@H](Cc1ccccc1)C(=O)NCCCN1CCCC1=O)[C@H]1O[C@@H](n2ccc(=O)[nH]c2=O)[C@H](O)[C@@H]1O	x	x	x	1	9
CCCCNC(=O)C(NC(=O)c1cnccn1)C(=O)c1ccccc1 (stereo unspecified)	x	x	x	1	-3
Cc1c(Cl)cnc(NC(=O)COC(=O)c2ccc3c(c2)OCO3)c1Cl	6	3	-5	-1	5
COc1ccccc1CN(C)C[C@H]1OCc2cnnn2CCCC(=O)N([C@H](C)CO)C[C@@H]1C	10	-17	0	2	-8
COCCNC(=O)C(c1cccs1)N(CCc1ccccc1)C(=O)Cn1nnc2ccccc21 (stereo unspecified)	11	-34	-1	40*	5
O=C(C1CCCN(S(=O)(=O)c2cccc3nsnc23)C1)N1CCCCCC1 (stereo unspecified)	2	6	-5	0	18
O=C(COc1ccccc1)Nc1ccc(CSc2ccccc2)cc1	-5	0	-3	7	51*
SMILES	M1 PAM	M1 antag	M1 ag	TAAR1 agonist	TAAR1 antagonist
CCOC(=O)c1cc(C#N)c(N)nc1C	-1	-2	-2	6	10
CCCCCCCN1C(N(C)C)=NC[C@@H]1Cc1ccccc1	-27	29	-12	5	6
CCOCCC(=O)Nc1ccc2c(c1)c(=O)n(C)n2Cc1cccc(C(F)(F)F)c1	32*	-32	6	2	7
C[C@@H]1CN([C@@H](C)CO)C(=O)CCCn2cc(nn2)CO[C@H]1CN(C)C(=O)Nc1ccccc1	x	x	x	0	1
CCCCCCCCC[n+]1cccc2c3ccccc3ccc21	-22	95*	-1	x	x
COc1ncnc2c1ncn2CCCN1CCN(Cc2ccc(C)cc2)CC1	-16	28*	-11	5	-17
CN(C)c1ccc(/C=C(/C#N)C(=O)Nc2nc3c(s2)CCN(Cc2ccccc2)C3)cc1	-15	24*	19*	10	13
COc1ccc(CN2CC[C@@H]3CN(C(C)=O)[C@H](c4ccccc4Br)C[C@@H]32)cc1	0	4	-8	1	-17
CC(C)N(CC#CCC(O)(c1ccccc1)c1ccccc1)C(C)C	-23	39*	-10	7	-10
C1CCN(C2CCN(c3nc4nonc4nc3N3CCSCC3)CC2)C1	-24	27*	-10	7	0
CCc1ccc(OCC(=O)NNC(=S)NC(=O)C2CC2)c(Br)c1	10	-15	-2	40*	9
COc1ccc(C(OCC(O)CNC(C)c2ccccc2)c2ccc(OC)cc2)cc1 (stereo unspecified)	18	7	5	14	2
Cc1cccc(-c2ccc([N+](=O)[O-])cc2CN2CCN(c3ncc(Cc4ccccc4)cn3)CC2)c1	x	x	x	-2	-18
O=C(CCN1CCN(C(c2ccccc2)c2ccccc2)CC1)N/N=C/c1ccc(O)cc1O	-25	11	-6	7	9
COc1ccccc1/C=N/NC(=O)c1cccc(NC(=O)c2ccccc2C)c1	-8	3	-5	10	44
COc1ccc(CN2CCCC(C(=O)c3ccc4c(c3)OCO4)C2)c(F)c1 (stereo unspecified)	-23	93*	-3	-1	-16
CC1CCC(C(C)C)C(OCC(O)CN2CCCC(C)C2)C1 (stereo unspecified)	-13	15	-8	5	-47
CCOC(=O)CSc1ccc(C(=O)NCCN2CCOCC2)cc1[N+](=O)[O-]	-24	47*	-6	1	-17
Cc1cc(C)c(O)c(C(=O)CC2CC(=O)NC(=O)C2)c1	x	x	x	0	10
CCOC(=O)[C@]12CCCC=C1N(Cc1ccccc1)C(=O)[C@H](CC(=O)NCCCN1CCCC1=O)C2	x	x	x	1	-10
Cc1cc(OCC(=O)OCC(=O)N2c3ccccc3NC(=O)C2(C)C)ccc1Cl	-10	8	2	8	70*
COc1ccc(OC)c(NC(=O)c2cc(S(=O)(=O)N3CCCC3)cn2C)c1	12	-17	-3	1	-23
